From ChEMBL document CHEMBL4385596, “Fragment-Based Discovery of a Qualified Hit Targeting the Latency-Associated Nuclear Antigen of the Oncogenic Kaposi's Sarcoma-Associated Herpesvirus/Human Herpesvirus 8” (J Med Chem, 2019)
Active and inactive are the calls of the source. The calls are words filed in the database; no cut-off is given here.

Experiments:
Human gammaherpesvirus 8 [1] = experiment: Binding affinity to wild-type human herpesvirus 8 GST-tagged LANA C-terminal domain (934 to 1162 residues) assessed as change in melting temperature at 500 uM by differential scanning fluorimetry
Summary of the method: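 Thermal shift (DSF) used wild-type LANA C-terminal domain (aa934-1162) at 20 µM final and compound at 500 µM final. Buffer was 10 mM PBS pH 7.4, 5% DMSO, 0.05% Tween20. Melting was run in a real-time PCR instrument, and the change in denaturation temperature (TM) was recorded.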

[2] = test system: ORF 73 (Human herpesvirus 8), O40947 [UNDEFINED MUTATION]; experiment: (§1) Inhibition of fluorescent labelled LBS2 DNA binding to human herpesvirus 8 C-terminal His-tagged LANA oligomerization deficient mutant DBD (1008 to 1146 residues) expressed in Escherichia coli BL21 (DE3) at 1 mM preincubated for 60 mins followed by fluorescent labelled LBS2 addition and measured after 90 mins by fluorescence polarization assay relative to control; conditions: Human gammaherpesvirus 8
Summary of the method: (§2)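 Single-concentration FP competition assay (1 mM or 500 µM compound). LANA DBD mutant (200 nM final) pre-incubated with compound for 60 min, then fluorescein-labelled LBS2 (10 nM final) added and incubated 90 min. Buffer was HEPES/NaCl/Tween20 with 5% DMSO. Read at excitation 485 nm, emission 520 nm. Percent inhibition from duplicates in two independent experiments.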

Human gammaherpesvirus 8 [3] = experiment: Binding affinity to wild-type human herpesvirus 8 His-tagged LANA C-terminal domain (934 to 1162 residues) at 500 uM by surface plasmon resonance analysis
[4] = Binding affinity to fluorescent labelled LBS2 DNA (unknown origin) by fluorescence polarization assay
Summary of the method: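 Fixed concentration of His-tagged oligomerization-deficient LANA DBD mutant (aa1008-1146, 200 nM final) was pre-incubated 60 min with compound. Fluorescein-labelled LBS2 (10 nM final) was then added and incubated 90 min. Buffer was 10 mM HEPES, 150 mM NaCl, 0.005% Tween20, 5% DMSO. Polarization was read at ex 485/em 520 nm. Runs were done with and without LANA to exclude DNA or quenching interference. Duplicates, two independent experiments.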

ORF 73 [5] = biological target: T1, ORF 73 (Human herpesvirus 8, UniProt O40947); experiment: (§3) Inhibition of fluorescent labelled LBS3 DNA binding to human herpesvirus 8 C-terminal His-tagged LANA oligomerization deficient mutant DBD (1008 to 1146 residues) expressed in Escherichia coli BL21 (DE3) preincubated for 60 mins followed by fluorescent labelled LBS2 addition and measured after 90 mins by fluorescence polarization assay; set-up: species or system Human gammaherpesvirus 8
Summary of the method: (§4)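 FP competition assay. His-tagged LANA DBD mutant (200 nM final) pre-incubated with serially varied compound for 60 min. Fluorescein-labelled LBS1, LBS2 or LBS3 (10 nM final) then added and incubated 90 min. Buffer was 10 mM HEPES, 150 mM NaCl, 0.005% Tween20 with 5% DMSO. Read at excitation 485 nm, emission 520 nm. Duplicates in two independent experiments. Runs without LANA checked for interference. IC50 derived from dose-response.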

ORF 73 [6] = biological target: T1, ORF 73; experiment: as §3, with “LBS2” for “LBS3”; set-up: species or system Human gammaherpesvirus 8; summary of the method: as §4
[7] = test system: ORF 73 (Human herpesvirus 8), O40947 [UNDEFINED MUTATION]; experiment: (§5) Inhibition of 5'-Dy682-labelled LBS1/LBS2 DNA binding to human herpesvirus 8 C-terminal His-tagged LANA oligomerization deficient mutant DBD (1008 to 1146 residues) expressed in Escherichia coli BL21 (DE3) at 500 uM preincubated for 1 hr followed by 5'-Dy682-labelled LBS1 DNA addition and measured after 30 mins by electrophoretic mobility shift assay; conditions: Human gammaherpesvirus 8
Summary of the method: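 Native-gel EMSA with a longer Dy-682-labelled probe carrying both LBS1 and LBS2 (20 nM). LANA DBD mutant (200 nM) pre-incubated with compound (500 µM) for 1 h at RT in the dark. Buffer was Tris-HCl pH 7.5 with KCl, MgCl2, DTT, EDTA, glycerol, Tween20, BSA and poly(dI-dC). Band intensities normalised to percent inhibition. Run in duplicate; GST served as control.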

ORF 73 [8] = biological target: T1, ORF 73; experiment: as §3, with “LBS1” for “LBS3”; set-up: species or system Human gammaherpesvirus 8; summary of the method: as §4
[9] = test system: ORF 73 (Human herpesvirus 8), O40947 [UNDEFINED MUTATION]; experiment: as §5, with “LBS1” for “LBS1/LBS2”; conditions: Human gammaherpesvirus 8
Summary of the method: (§6)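 Native-gel EMSA. LANA DBD mutant (200 nM final) pre-incubated with compound for 1 h at RT in the dark, then Dy-682-labelled LBS1 probe (20 nM) added. Complex and free-probe band intensities normalised to 0–100% inhibition. Run in duplicate; purified GST served as control.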

ORF 73 [10] = biological target: T1, ORF 73; experiment: as §5, with “LBS1” for “LBS1/LBS2”, “(DE3)” for “(DE3) at 500 uM”; set-up: species or system Human gammaherpesvirus 8; summary of the method: as §6
[11] = Inhibition of 5'-Dy682-labelled LBS1 DNA binding to GST-tagged LANA C-terminal domain (934 to 1162 residues) preincubated for 1 hr followed by 5'-Dy682-labelled LBS1 DNA addition and measured after 30 mins by electrophoretic mobility shift assay; set-up: species or system Human gammaherpesvirus 8
Summary of the method: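 Dose-dependent native-gel EMSA used Dy-682-labelled LBS1 probe with wild-type LANA CTD (aa934-1162). Protein was incubated with compound for 1 h at RT in the dark. IC50 was calculated from band intensities.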

[12] = test system: ORF 73 (Human herpesvirus 8), O40947 [UNDEFINED MUTATION]; experiment: Binding affinity to human herpesvirus 8 C-terminal His-tagged LANA oligomerization deficient mutant DBD (1008 to 1146 residues) expressed in Escherichia coli BL21 (DE3) at 1 mM by STD-NMR analysis; conditions: Human gammaherpesvirus 8
Summary of the method: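 STD NMR at 298 K, 500 MHz. Ligand at 1 mM final (40-fold excess) over LANA DBD mutant at 25 µM final. On-resonance irradiation at 0 ppm, off-resonance at -40 ppm. STD effect (I/I0) calculated per ligand proton. A free-compound control spectrum was recorded to check for artefacts.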

ORF 73 [13] = biological target: T1, ORF 73; experiment: Binding affinity to human herpesvirus human herpesvirus 8 C-terminal His-tagged LANA oligomerization deficient mutant DBD (1008 to 1146 residues) expressed in Escherichia coli BL21 (DE3) by microscale thermophoresis assay; set-up: species or system Human gammaherpesvirus 8
Summary of the method: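 His-tagged LANA DBD mutant labelled with a RED-tris NTA His-tag dye, used at 50 nM. Ligand titrated in a dose-response series starting at 1 mM. Buffer was 10 mM HEPES, 150 mM NaCl, 2 mM DTT, 0.005% Tween20 with 5% DMSO. KD derived from thermophoresis.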

[14] = test system: ORF 73 (Human herpesvirus 8), O40947 [UNDEFINED MUTATION]; experiment: as §1, with “500 uM” for “1 mM”; conditions: Human gammaherpesvirus 8; summary of the method: as §2

Row | SMILES | inhibition [2] | Activity [4] | IC50 (ORF 73 [6]; read-out: IC50) | further results
1 | Nc1ccccc1-n1ccnc1 | 25% | inactive | – | ΔTm (Human gammaherpesvirus 8 [1]): -1.8 °C; Activity (Human gammaherpesvirus 8 [3]): 15.7 RU
2 | O=C(O)c1ccc(-n2cc(C3(O)CCCC3)nn2)cc1 | – | inactive | 159 µM | IC50 (ORF 73 [5]): 39 µM; inhibition [7]: inactive; IC50 (ORF 73 [8]): 104 µM; inhibition [9]: inactive
3 | COC(=O)c1ccc(-n2cc(CO)nn2)cc1 | – | inactive | 84 µM | –
4 | Nc1ccccc1-c1cn(-c2ccc(C(=O)O)cc2)nn1 | – | inactive | 28 µM | IC50 (ORF 73 [5]): 26 µM; inhibition [7]: Active; IC50 (ORF 73 [8]): 25 µM; inhibition [9]: Active
5 | O=C(O)c1ccc(-n2cc(-c3ccccc3NCC3CCCCC3)nn2)cc1 | – | inactive | – | IC50 (ORF 73 [6]): Not Active
6 | Nc1cccc(-c2cn(-c3ccc(C(=O)O)cc3)nn2)c1 | – | inactive | 109 µM | IC50 (ORF 73 [5]): 106 µM; inhibition [7]: inactive; IC50 (ORF 73 [8]): 136 µM; inhibition [9]: inactive
7 | COC(=O)c1cn(-c2ccc(C(=O)O)cc2)nn1 | – | inactive | 163 µM | –
8 | O=C(O)c1ccc(-n2cc(CO)nn2)cc1 | – | inactive | 79 µM | –
9 | CC(=O)OCc1cn(-c2ccc(C(=O)O)cc2)nn1 | – | inactive | – | IC50 (ORF 73 [6]): Not Active
10 | Nc1ccc(-n2ccnc2)cc1 | inactive | inactive | – | –
11 | O=[N+]([O-])c1ccc(-n2ccnc2)cc1 | 22% | inactive | – | –
12 | O=C(O)c1ccc(-n2cc(-c3cccc(NCCN4CCOCC4)c3)nn2)cc1 | – | inactive | – | IC50 (ORF 73 [6]): Not Active
13 | O=C(O)c1ccccc1-n1ccnn1 | 12% | inactive | – | –
14 | Cc1cn(-c2ccccc2N)cn1 | 91% | inactive | – | –
15 | O=C(O)c1ccc(-n2cc(-c3ccc(NCC4CCCCC4)cc3)nn2)cc1 | – | inactive | – | IC50 (ORF 73 [6]): Not Active
16 | O=C(O)c1ccc(-c2cn(-c3cccnc3)nn2)cc1 | – | inactive | 17 µM | IC50 (ORF 73 [5]): 19 µM; inhibition [7]: Active; IC50 (ORF 73 [8]): 20 µM; inhibition [9]: Active; IC50 (ORF 73 [10]): 426 µM; IC50 [11]: 435 µM; Activity [12]: Active; Kd (ORF 73 [13]): 23 µM
17 | O=C(O)c1ccc(-n2ccnc2)cc1 | 13% | inactive | – | –
18 | Oc1ccccc1-n1ccnc1 | 51% | inactive | – | –
19 | O=C(O)c1ccc(-n2ccnn2)cc1 | 35% | inactive | – | –
20 | COCc1cn(-c2ccc(C(=O)O)cc2)nn1 | – | inactive | 210 µM | –
21 | O=C(O)c1ccc(-c2cn(-c3ccc(O)cc3)nn2)cc1 | – | inactive | 52 µM | –
22 | O=C(O)c1ccccc1-n1cc(-c2ccccc2)nn1 | 13% | inactive | – | –
23 | O=C(O)c1ccc(-n2cc(-c3ccccc3)nn2)cc1 | – | inactive | 232 µM | –

Row | SMILES | inhibition [2] | Activity [4] | IC50 (ORF 73 [6]; read-out: IC50) | further results
24 | COCc1cn(-c2ccc(C(=O)OC)cc2)nn1 | – | inactive | 237 µM | –
25 | O=[N+]([O-])c1cccc(-n2ccnc2)c1 | 21% | inactive | – | –
26 | COc1ccc(-c2cn(-c3ccc(C(=O)O)cc3)nn2)cc1 | – | inactive | – | inhibition [14]: 20%
27 | Nc1ccccc1-n1cnc(Br)c1 | 13% | inactive | – | –
28 | Nc1ccc(-c2cn(-c3ccc(C(=O)O)cc3)nn2)cc1 | – | inactive | 14 µM | IC50 (ORF 73 [5]): 12 µM; inhibition [7]: Active; IC50 (ORF 73 [8]): 19 µM; inhibition [9]: Active
29 | O=C(O)c1ccc(-n2cc(C3CC3)nn2)cc1 | – | inactive | 694 µM | –
30 | O=C(O)c1cccc(-n2cc(-c3ccccc3)nn2)c1 | 43% | inactive | – | –
31 | Nc1ccccc1-n1cnc2ccccc21 | 32% | inactive | – | –
32 | COc1ccccc1-n1ccnc1 | 15% | inactive | – | –
33 | O=C(O)c1ccc(-n2cc(-c3ccc(CO)cc3)nn2)cc1 | – | inactive | 27 µM | –
34 | O=C(O)c1ccccc1-n1ccnc1 | 50% | – | 333 µM | –
35 | Nc1cccc(-c2cn(-c3ccccc3)nn2)c1 | – | inactive | – | IC50 (ORF 73 [6]): Not Active
36 | O=[N+]([O-])c1ccccc1-n1ccnc1 | 74% | inactive | – | –
37 | Nc1ccc(-n2cc(-c3ccc(C(=O)O)cc3)nn2)cc1 | – | inactive | 19 µM | –
38 | Nc1ccccc1-n1cc(-c2ccc(C(=O)O)cc2)nn1 | – | inactive | 18 µM | IC50 (ORF 73 [5]): 26 µM; inhibition [7]: Active; IC50 (ORF 73 [8]): 25 µM; inhibition [9]: Active
39 | NCc1cn(-c2ccc(C(=O)O)cc2)nn1 | – | inactive | 30 µM | –
40 | O=C(O)c1ccc(-n2cc(-c3cccc(NCCc4ccccc4)c3)nn2)cc1 | – | inactive | – | IC50 (ORF 73 [6]): Not Active
41 | Nc1cccc(-n2ccnc2)c1 | inactive | inactive | – | –
42 | O=C(O)c1cccc(-n2ccnc2)c1 | 19% | inactive | – | –
43 | CC(=O)Nc1ccccc1-n1ccnc1 | 32% | inactive | – | –
44 | O=C(O)c1ccc(-n2cc(-c3cccc(NCC4CCCCC4)c3)nn2)cc1 | – | inactive | – | IC50 (ORF 73 [6]): Not Active
45 | O=C(O)c1cccc(-n2ccnn2)c1 | 98% | inactive | – | –
